From ChEMBL document CHEMBL1129557, “Aryl phosphoramidate derivatives of d4T have improved anti-HIV efficacy in tissue culture and may act by the generation of a novel intracellular metabolite” (J Med Chem, 1996)

What was measured:
[1] = system: CEM-TK(-) (Homo sapiens); experiment: Activity against HIV-1 in CEM/TK cells (in vitro)
[2] = system: MT4; experiment: Cytotoxic concentration against MT-4 cells (in vitro); format: functional; conditions: Homo sapiens
How it was run: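 Mock-infected MT-4 cultures (5 × 10⁵ cells/mL) exposed to compound dilutions for 5 days. Viable cells counted by trypan blue. CC₅₀ is the concentration reducing viable cell number by 50%.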

[3] = system: CCRF-CEM; experiment: Activity against HIV-1 in CEM cells (in vitro); format: functional, cell-based; conditions: Homo sapiens
How it was run: (§1)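 Cells at 5 × 10⁵/mL infected with HIV-1 (IIIB) or HIV-2 (ROD) at about 100 CCID50/mL, then mixed with dilutions of test compound. After 4 days, giant cell formation scored microscopically. EC₅₀ is the concentration cutting giant cells by 50%. Mean of two to four independent experiments.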

[4] = system: CCRF-CEM; experiment: Cytotoxic concentration against CEM cells (in vitro); format: functional; conditions: Homo sapiens
How it was run: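 Mock-infected CEM cultures exposed to compound dilutions alongside the antiviral assay and scored at day 4. CC₅₀ is the concentration reducing cell number by 50%.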

[5] = system: CCRF-CEM; experiment: Activity against HIV-2 in CEM cells (in vitro); format: functional, cell-based; conditions: Homo sapiens
How it was run: as §1

[6] = system: MT4; experiment: Activity against HIV-2 in MT-4 cells (in vitro); format: functional, cell-based; conditions: Homo sapiens
How it was run: (§2)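 MT-4 cells at 5 × 10⁵/mL infected with HIV-1 (IIIB) or HIV-2 (ROD) at about 100 CCID50/mL and exposed to compound dilutions. After 5 days, viable cells counted by trypan blue staining. EC₅₀ is the concentration protecting cells against viral cytopathogenicity by 50%. Mean of two to four independent experiments.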

[7] = system: MT4; experiment: Activity against HIV-1 in MT-4 cells (in vitro); format: functional, cell-based; conditions: Homo sapiens
How it was run: as §2

[8] = system: CCRF-CEM; experiment: Compound was tested for activity against HIV-2 in CEM cells; format: functional, cell-based; conditions: Homo sapiens
How it was run: as §1

| SMILES | EC50 [1] [µM] | CC50 [2] [µM] | EC50 [3] [µM] | CC50 [4] [µM] | EC50 [5] [µM] | EC50 [6] [µM] | EC50 [7] [µM] | EC50 [8] [µM] |
| --- | --- | --- | --- | --- | --- | --- | --- | --- |
| COC(=O)C(CCSC)NP(=O)(OCC1C=CC(n2cc(C)c(=O)[nH]c2=O)O1)Oc1ccccc1 (stereo not drawn) | 0.33 | 22 | 0.6 | > 250 | 0.8 | 0.38 | 0.23 | – |
| COC(=O)C(C)NP(=O)(OCC1C=CC(n2cc(C)c(=O)[nH]c2=O)O1)Oc1ccc(Br)cc1Br (stereo not drawn) | 0.025 | – | 0.04 | 16 | 0.055 | – | – | – |
| CCOP(=O)(NC(C)C(=O)OC)OCC1C=CC(n2cc(C)c(=O)[nH]c2=O)O1 (stereo not drawn) | 48 | > 250 | 48 | > 250 | 240 | 62.5 | 28.5 | – |
| COC(=O)C(Cc1ccccc1)NP(=O)(OCC1C=CC(n2cc(C)c(=O)[nH]c2=O)O1)Oc1ccccc1 (stereo not drawn) | 0.33 | 34.1 | 0.8 | 216 | 1.35 | 0.38 | 0.19 | – |
| COC(=O)C(C)NP(=O)(OC[C@@H]1C=C[C@H](n2cc(C)c(=O)[nH]c2=O)O1)Oc1cccc(C(F)(F)F)c1 (stereo partly drawn) | 0.11 | 9.75 | 0.15 | 29.8 | 0.15 | 0.11 | 0.046 | – |
| Cc1cn([C@H]2C[C@H](N=[N+]=[N-])[C@@H](CO)O2)c(=O)[nH]c1=O [ZIDOVUDINE] | > 100 | 6 | – | > 500 | – | – | – | – |
| COC(=O)C(C)NP(=O)(OC)OCC1C=CC(n2cc(C)c(=O)[nH]c2=O)O1 (stereo not drawn) | > 250 | > 250 | 20 | > 250 | 50 | 50.9 | 25.4 | – |
| COC(=O)CNP(=O)(OCC1C=CC(n2cc(C)c(=O)[nH]c2=O)O1)Oc1ccccc1 (stereo not drawn) | 7 | > 250 | 6 | > 250 | 6 | 6.71 | 1.34 | – |
| COC(=O)C(C)NP(=O)(OCC1C=CC(n2cc(C)c(=O)[nH]c2=O)O1)Oc1c(F)c(F)c(F)c(F)c1F (stereo not drawn) | 8.5 | 82.2 | 2.5 | 115 | 3.7 | 4.07 | 1.72 | – |
| COC(=O)C(C)NP(=O)(OC[C@@H]1C=C[C@H](n2cc(C)c(=O)[nH]c2=O)O1)Oc1ccccc1 (stereo partly drawn) | 0.075 | > 100 | 0.182 | 100 | 0.2 | 0.067 | 0.0665 | – |
| COC(=O)C(C)NP(=O)(OCC1C=CC(n2cc(C)c(=O)[nH]c2=O)O1)Oc1cc(Cl)cc(Cl)c1 (stereo not drawn) | 0.11 | 10.5 | 0.11 | 26.9 | 0.15 | 0.12 | 0.037 | – |
| Cc1cn([C@H]2C=C[C@@H](CO)O2)c(=O)[nH]c1=O [STAVUDINE] | 33.3 | 19 | 0.8 | 174 | 0.775 | 0.77 | 0.651 | – |
| COC(=O)C(NP(=O)(OCC1C=CC(n2cc(C)c(=O)[nH]c2=O)O1)Oc1ccccc1)C(C)C (stereo not drawn) | 4 | > 250 | 12.5 | > 250 | 12.5 | 11.2 | 3.58 | – |
| COC(=O)C(CC(C)C)NP(=O)(OCC1C=CC(n2cc(C)c(=O)[nH]c2=O)O1)Oc1ccccc1 (stereo not drawn) | 0.4 | 61.5 | 1.1 | > 250 | – | 0.47 | 0.2 | 2.23 |
| CCc1ccc(OP(=O)(NC(C)C(=O)OC)OCC2C=CC(n3cc(C)c(=O)[nH]c3=O)O2)cc1 (stereo not drawn) | 0.06 | > 100 | 0.07 | 60 | 0.16 | 0.063 | 0.057 | – |
